Assay results reported in ChEMBL document CHEMBL2021781, “Dual targeting of histone deacetylase and topoisomerase II with novel bifunctional inhibitors” (J Med Chem, 2012).
Activity calls are given as the source filed them. The rule behind the calls is not given here.

Columns and labels:
[1] = target: T1, Protein deacetylase HDAC6 (Homo sapiens, UniProt Q9UBN7); assay: Inhibition of HDAC6 in human HeLa cell nuclear extract using Fluor de Lys as substrate after 15 mins by fluorometric analysis
T1 sequence (Q9UBN7 whole entry): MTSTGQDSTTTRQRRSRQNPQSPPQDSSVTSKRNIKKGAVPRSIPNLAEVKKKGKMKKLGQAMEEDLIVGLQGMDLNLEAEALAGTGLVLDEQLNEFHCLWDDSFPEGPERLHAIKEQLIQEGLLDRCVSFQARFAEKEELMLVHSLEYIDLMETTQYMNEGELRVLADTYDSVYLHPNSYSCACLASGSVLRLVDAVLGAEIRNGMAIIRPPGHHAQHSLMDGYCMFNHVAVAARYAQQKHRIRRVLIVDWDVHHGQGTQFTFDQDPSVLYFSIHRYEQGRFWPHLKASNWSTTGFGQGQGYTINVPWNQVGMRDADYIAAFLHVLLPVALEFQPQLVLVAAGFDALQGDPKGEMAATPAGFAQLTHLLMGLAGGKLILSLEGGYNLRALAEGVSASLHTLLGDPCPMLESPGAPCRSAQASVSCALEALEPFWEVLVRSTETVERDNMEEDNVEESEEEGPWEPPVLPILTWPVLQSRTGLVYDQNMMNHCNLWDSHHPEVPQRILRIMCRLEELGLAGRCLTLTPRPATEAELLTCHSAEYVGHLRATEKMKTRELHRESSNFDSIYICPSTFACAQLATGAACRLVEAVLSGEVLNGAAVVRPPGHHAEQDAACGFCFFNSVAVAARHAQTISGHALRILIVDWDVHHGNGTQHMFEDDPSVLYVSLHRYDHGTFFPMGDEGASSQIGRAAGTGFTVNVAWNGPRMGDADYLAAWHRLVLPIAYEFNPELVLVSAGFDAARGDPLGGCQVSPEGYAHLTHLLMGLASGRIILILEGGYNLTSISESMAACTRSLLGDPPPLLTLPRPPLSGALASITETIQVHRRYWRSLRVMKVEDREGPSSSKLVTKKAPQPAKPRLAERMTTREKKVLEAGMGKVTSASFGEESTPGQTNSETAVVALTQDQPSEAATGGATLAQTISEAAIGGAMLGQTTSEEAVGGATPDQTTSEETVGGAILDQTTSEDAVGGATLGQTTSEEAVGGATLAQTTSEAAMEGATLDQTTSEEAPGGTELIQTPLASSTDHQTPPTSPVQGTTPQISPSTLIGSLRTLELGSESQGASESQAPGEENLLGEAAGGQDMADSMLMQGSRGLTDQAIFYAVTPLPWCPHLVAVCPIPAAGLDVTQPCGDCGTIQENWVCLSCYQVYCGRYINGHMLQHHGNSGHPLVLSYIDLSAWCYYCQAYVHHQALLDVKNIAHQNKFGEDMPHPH

Histone deacetylase 8 = target: T2, Histone deacetylase 8 (Homo sapiens, UniProt Q9BY41); assay: Inhibition of HDAC8 in human HeLa cell nuclear extract using Fluor de Lys as substrate after 15 mins by fluorometric analysis
T2 sequence (Q9BY41 whole entry): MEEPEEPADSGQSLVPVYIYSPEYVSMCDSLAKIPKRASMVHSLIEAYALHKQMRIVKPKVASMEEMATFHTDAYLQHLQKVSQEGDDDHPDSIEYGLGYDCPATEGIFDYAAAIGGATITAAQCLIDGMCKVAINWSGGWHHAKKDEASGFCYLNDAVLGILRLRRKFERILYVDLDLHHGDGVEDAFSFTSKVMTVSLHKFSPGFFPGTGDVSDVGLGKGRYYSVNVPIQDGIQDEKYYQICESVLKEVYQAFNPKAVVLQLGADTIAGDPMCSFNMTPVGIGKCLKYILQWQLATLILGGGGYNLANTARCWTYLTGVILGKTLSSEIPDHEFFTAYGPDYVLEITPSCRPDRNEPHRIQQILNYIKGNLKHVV

[2] = target: Histone deacetylase (HDAC1 and HDAC2) (Homo sapiens, UniProt Q13547+Q92769); assay: Inhibition of HDAC1/2 in human HeLa cell nuclear extract using Fluor de Lys as substrate after 15 mins by fluorometric analysis; assay type: protein assay
DU-145 = assay: Antiproliferative activity against human DU145 cells after 72 hrs by MTS assay; assay type: functional, cell-based; details: DU-145, 72 h
How it was run: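 DU-145 cells passaged 24 h before dosing and exposed 72 h; compounds from 10 mM DMSO stocks; controls given media with 0.1% DMSO; 37°C, 5% CO2. Viability read by MTS assay, with Trypan Blue staining also used. IC50 from the average of two experiments, each run in triplicate.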

MCF7 = assay: Antiproliferative activity against human MCF7 cells after 72 hrs by MTS assay; assay type: functional, cell-based; details: MCF7, 72 h
Histone deacetylase 1 = Histone deacetylase 1 (Homo sapiens, UniProt Q13547); assay: Inhibition of HDAC1 in human HeLa cell nuclear extract using Fluor de Lys as substrate after 15 mins by fluorometric analysis
Sequence of Histone deacetylase 1 (Q13547 whole entry): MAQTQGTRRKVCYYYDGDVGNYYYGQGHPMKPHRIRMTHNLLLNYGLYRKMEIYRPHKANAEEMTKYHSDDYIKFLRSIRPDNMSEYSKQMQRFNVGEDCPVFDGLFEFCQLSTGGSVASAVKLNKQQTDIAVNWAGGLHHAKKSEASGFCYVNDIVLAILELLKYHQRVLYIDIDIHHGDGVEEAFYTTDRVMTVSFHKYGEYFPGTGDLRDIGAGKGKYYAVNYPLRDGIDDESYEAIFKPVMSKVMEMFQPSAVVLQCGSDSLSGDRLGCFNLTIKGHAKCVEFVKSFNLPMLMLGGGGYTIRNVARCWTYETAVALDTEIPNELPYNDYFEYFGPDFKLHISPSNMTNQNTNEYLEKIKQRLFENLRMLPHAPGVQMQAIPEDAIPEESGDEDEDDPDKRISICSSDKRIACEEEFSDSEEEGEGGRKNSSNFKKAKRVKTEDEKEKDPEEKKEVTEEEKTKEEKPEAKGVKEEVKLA

SK-MES-1 = assay: Antiproliferative activity against human SKMES1 cells after 72 hrs by MTS assay; assay type: functional, cell-based; details: SK-MES-1, 72 h
[3] = target: DNA topoisomerase 2-alpha (Homo sapiens) (UniProt P11388); assay: Inhibition of Topoisomerase 2 assessed as kinetoplast DNA decatenation at 50 uM after 10 mins by electrophoretic analysis
Sequence of DNA topoisomerase 2-alpha (Homo sapiens) (P11388 whole entry): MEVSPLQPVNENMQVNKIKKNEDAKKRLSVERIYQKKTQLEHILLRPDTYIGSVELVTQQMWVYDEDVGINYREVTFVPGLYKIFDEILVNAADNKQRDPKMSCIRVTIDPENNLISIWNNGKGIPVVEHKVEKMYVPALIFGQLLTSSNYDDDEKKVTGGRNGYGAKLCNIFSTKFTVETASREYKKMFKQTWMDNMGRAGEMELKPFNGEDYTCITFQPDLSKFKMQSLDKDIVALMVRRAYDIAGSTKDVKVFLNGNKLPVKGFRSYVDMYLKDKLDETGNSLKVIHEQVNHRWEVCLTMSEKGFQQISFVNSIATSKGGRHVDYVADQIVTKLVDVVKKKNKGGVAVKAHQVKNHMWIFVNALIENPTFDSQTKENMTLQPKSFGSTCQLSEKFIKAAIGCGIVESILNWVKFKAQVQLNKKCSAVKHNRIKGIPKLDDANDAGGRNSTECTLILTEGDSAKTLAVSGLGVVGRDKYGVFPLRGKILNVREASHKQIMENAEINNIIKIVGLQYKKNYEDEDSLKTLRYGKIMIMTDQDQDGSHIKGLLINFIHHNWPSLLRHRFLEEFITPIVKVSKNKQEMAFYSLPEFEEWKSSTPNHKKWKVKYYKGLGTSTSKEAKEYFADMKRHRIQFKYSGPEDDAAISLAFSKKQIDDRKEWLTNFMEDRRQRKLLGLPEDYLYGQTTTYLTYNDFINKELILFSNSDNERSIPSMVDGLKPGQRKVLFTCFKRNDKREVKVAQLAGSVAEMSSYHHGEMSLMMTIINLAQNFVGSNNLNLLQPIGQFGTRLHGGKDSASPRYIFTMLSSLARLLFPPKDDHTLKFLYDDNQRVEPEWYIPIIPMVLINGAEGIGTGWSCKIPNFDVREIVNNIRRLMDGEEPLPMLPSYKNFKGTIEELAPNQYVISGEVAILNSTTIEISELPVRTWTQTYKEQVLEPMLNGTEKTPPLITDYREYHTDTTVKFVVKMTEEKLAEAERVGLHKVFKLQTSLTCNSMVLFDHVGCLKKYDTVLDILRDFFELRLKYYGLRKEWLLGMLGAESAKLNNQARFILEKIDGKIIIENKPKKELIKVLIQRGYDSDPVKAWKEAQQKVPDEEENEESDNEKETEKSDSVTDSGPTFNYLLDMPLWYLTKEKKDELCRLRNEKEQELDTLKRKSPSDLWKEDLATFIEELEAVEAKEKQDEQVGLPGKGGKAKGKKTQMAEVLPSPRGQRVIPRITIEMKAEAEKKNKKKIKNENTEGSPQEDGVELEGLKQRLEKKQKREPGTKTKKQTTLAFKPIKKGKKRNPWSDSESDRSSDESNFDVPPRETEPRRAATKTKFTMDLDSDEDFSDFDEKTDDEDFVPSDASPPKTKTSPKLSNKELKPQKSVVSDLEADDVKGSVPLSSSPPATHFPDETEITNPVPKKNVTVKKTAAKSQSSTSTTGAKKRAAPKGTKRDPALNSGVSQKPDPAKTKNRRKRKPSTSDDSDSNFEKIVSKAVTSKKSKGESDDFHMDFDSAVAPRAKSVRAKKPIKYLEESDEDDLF

[4] = Drug uptake in human DU145 cell vesicle like body at 1 uM after 4 hrs by confocal microscopic analysis; assay type: ADME, cell-based; details: du-145, 4 h
How it was run: (§1)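 Cells plated on glass coverslips 24 h beforehand, then incubated in fresh medium with compound at 1 μM for 4 h. Washed with PBS, coverslips mounted and imaged by confocal microscopy at 488 nm excitation. DU-145 (prostate carcinoma) shown in main text; A549 lung tumour cells treated likewise.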

[5] = target: T3, Histone deacetylase (Homo sapiens) (UniProt Q13547+O15379+Q9UBN7+Q92769+Q9UQL6+Q8WUI4+Q9BY41+Q96DB2+P56524+Q9UKV0+Q969S8); assay: Inhibition of HDAC in human DU145 cells assessed as upregulation of p21 expression at 5 times IC50 concentration after 4 hrs by Western blot analysis relative to control; assay type: cell-based; details: DU-145
How it was run: (§2)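 Lysed in RIPA with protease inhibitors, cleared 14,000 RPM at 4°C. Immunoblotted, probing acetylated versus total tubulin; p21 also checked. Near-infrared detection at 700/800 nm.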

[6] = Drug uptake in human A549 cell vesicle like body at 1 uM after 4 hrs by confocal microscopic analysis; assay type: ADME, cell-based; details: a549, 4 h; how it was run: as §1
[7] = target: DNA topoisomerase 2-alpha (Homo sapiens) (UniProt P11388); assay: Inhibition of topoisomerase 2 in human DU145 cells assessed as stabilization of enzyme-DNA cleavage complex at […] after 30 mins by immunoblot analysis; assay type: cell-based; details: DU-145
[8] = target: T3, Histone deacetylase (Homo sapiens); assay: Inhibition of HDAC in human DU145 cells assessed as upregulation of p21 expression at IC50 concentration after 4 hrs by Western blot analysis relative to control; assay type: cell-based; details: DU-145; how it was run: as §2
[9] = target: DNA topoisomerase 2-alpha (Homo sapiens) (UniProt P11388); assay: Inhibition of topoisomerase 2 in human DU145 cells assessed as stabilization of enzyme-DNA cleavage complex at […] after 72 hrs by immunoblot analysis; assay type: cell-based; details: DU-145
[10] = target: T4, Protein deacetylase HDAC6 (Homo sapiens) (UniProt Q9UBN7); details: DU-145, 10 uM
T4 sequence (whole entry): T1 sequence (Q9UBN7 whole entry)

[11] = target: T4, Protein deacetylase HDAC6 (Homo sapiens); assay: Inhibition of HDAC6-mediated tubulin acetylation in human DU145 cells at 500 nM after 4 hrs by Western blot analysis; assay type: cell-based; details: DU-145; how it was run: as §2
[12] = Drug uptake in human A549 cell nucleus at 1 uM after 4 hrs by confocal microscopic analysis; assay type: ADME, cell-based; details: a549, 4 h; how it was run: as §1
[13] = target: T3, Histone deacetylase (Homo sapiens); assay: Inhibition of HDAC in human DU145 cells assessed as histone H4 acetylation after 24 hrs by Western blot analysis; assay type: cell-based; details: DU-145
How it was run: (§3)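 DU-145 cells passaged 24 h before dosing, then exposed 24 h to compound in growth medium (final DMSO 0.1%); controls received 0.1% DMSO. Lysed in RIPA with protease inhibitors at 4°C, cleared at 14,000 × g. Protein quantified against BSA, boiled, transferred to nitrocellulose. Probed for acetyl-H3, acetyl-H4 and p21waf1 with actin loading control; read by near-infrared scanning at 700/800 nm.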

[14] = target: T3, Histone deacetylase (Homo sapiens); assay: Inhibition of HDAC in human DU145 cells assessed as histone H3 hyperacetylation at 0.1 to 0.5 uM after 24 hrs by Western blot analysis; assay type: cell-based; details: DU-145; how it was run: as §3
[15] = target: T4, Protein deacetylase HDAC6 (Homo sapiens); assay: Inhibition of HDAC6-mediated tubulin acetylation in human DU145 cells at 90 nM after 4 hrs by Western blot analysis; assay type: cell-based; details: DU-145
How it was run: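 DU-145 cells passaged 24 h before dosing, then treated 4 h, with no more than 0.1% DMSO including controls. Lysis in RIPA buffer with protease inhibitors, protein quantified against a BSA standard, SDS-PAGE and transfer. Blots probed with rabbit anti-tubulin and mouse anti-acetyl tubulin, read by near-infrared imaging at 700/800 nm.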

[16] = target: T3, Histone deacetylase (Homo sapiens); assay: Inhibition of HDAC in human DU145 cells assessed as upregulation of p21waf1 protein expression at 0.1 uM after 24 hrs by Western blot analysis; assay type: cell-based; details: DU-145; how it was run: as §3
[17] = Drug uptake in human DU145 cell nucleus at 1 uM after 4 hrs by confocal microscopic analysis; assay type: ADME, cell-based; details: du-145, 4 h; how it was run: as §1
[18] = target: DNA topoisomerase 2-alpha (Homo sapiens) (UniProt P11388); assay: Inhibition of topoisomerase 2 in human DU145 cells assessed as stabilization of enzyme-DNA cleavage complex at 90 nM after 30 mins by immunoblot analysis; assay type: cell-based; details: DU-145
[19] = Drug uptake in human A549 cell perinuclear region at 1 uM after 4 hrs by confocal microscopic analysis; assay type: ADME, cell-based; details: a549, 4 h
How it was run: (§4)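 Cells plated on glass coverslips 24 h ahead, then given fresh media with compound at 1 μM for 4 h. After a PBS wash, coverslips were mounted and intracellular distribution imaged by confocal microscopy, excitation 488 nm. Done in DU-145 cells, with A549 lung tumor cells also examined.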

[20] = Drug uptake in human DU145 cell perinuclear region at 1 uM after 4 hrs by confocal microscopic analysis; assay type: ADME, cell-based; details: du-145, 4 h; how it was run: as §4
[21] = target: DNA topoisomerase 2-alpha (Homo sapiens) (UniProt P11388); assay: Inhibition of topoisomerase 2 in human DU145 cells assessed as stabilization of enzyme-DNA cleavage complex at 90 nM after 72 hrs by immunoblot analysis; assay type: cell-based; details: DU-145

| Structure (SMILES) | IC50 [1] [nM] | IC50 (Histone deacetylase 8) [nM] | IC50 [2] [nM] | IC50 (DU-145) [nM] | IC50 (MCF7) [nM] | IC50 (Histone deacetylase 1) [nM] | IC50 (SK-MES-1) [nM] | inhibition [3] | Activity [5] | Activity [8] | other results |
| --- | --- | --- | --- | --- | --- | --- | --- | --- | --- | --- | --- |
| COc1cccc2c1C(=O)c1c(O)c3c(c(O)c1C2=O)C[C@@](O)(C(C)=O)C[C@@H]3O[C@H]1C[C@H](NCc2ccc(-c3cn(CCCCCCCC(=O)NO)nn3)cc2)[C@H](O)[C@H](C)O1 | 19 | 379 | 4.2 | 2060 | 14800 | 11 | 2610 | Active | – | – | – |
| COc1cccc2c1C(=O)c1c(O)c3c(c(O)c1C2=O)C[C@@](O)(C(C)=O)C[C@@H]3O[C@H]1C[C@H](NCc2ccc(-c3cn(CCCCCCC(=O)NO)nn3)cc2)[C@H](O)[C@H](C)O1 | 20 | 710 | 0.9 | 2920 | 10600 | 8 | 3310 | Active | – | – | – |
| COc1cccc2c1C(=O)c1c(O)c3c(c(O)c1C2=O)C[C@@](O)(C(C)=O)C[C@@H]3O[C@H]1C[C@H](NCc2ccc(-c3cn(CCCCCC(=O)NO)nn3)cc2)[C@H](O)[C@H](C)O1 | 30 | 4130 | – | 1610 | 13400 | – | 4680 | Active | inactive | inactive | Drug uptake [4]: Active; Drug uptake [6]: Active; inhibition [7]: Active; inhibition [9]: inactive; inhibition [10]: Active |
| COc1cccc2c1C(=O)c1c(O)c3c(c(O)c1C2=O)C[C@@](O)(C(C)=O)C[C@@H]3O[C@H]1C[C@H](N)[C@H](O)[C@H](C)O1 [DAUNORUBICIN] | – | – | – | 90 | 950 | – | 170 | Active | inactive | inactive | inhibition [11]: Active; Drug uptake [12]: Active; inhibition [13]: Dose-dependent effect; inhibition [14]: Active; inhibition [15]: inactive; inhibition [16]: inactive; Drug uptake [17]: Active; inhibition [18]: Active; Drug uptake [19]: Active; Drug uptake [20]: Active; inhibition [21]: Active |
| COc1cccc2c1C(=O)c1c(O)c3c(c(O)c1C2=O)C[C@@](O)(C(C)=O)C[C@@H]3O[C@H]1C[C@H](NCc2ccc(-c3cn(CCCCC(=O)NO)nn3)cc2)[C@H](O)[C@H](C)O1 | 555 | – | 89.9 | 5390 | 24500 | 4600 | 15300 | Active | – | – | – |
| O=C(CCCCCCC(=O)Nc1ccccc1)NO [VORINOSTAT] | – | – | – | 2120 | – | – | – | – | – | – | – |
